Active and inactive are the calls of the source. The calls are words filed in the database; no cut-off is given here.
Tests used:
[1] = system: Human immunodeficiency virus 1; assay: Antiviral activity against HIV1 3B in CEM cells; format: functional, organism-based; details: Human immunodeficiency virus 1, 3B, CCRF-CEM
How it was run: (§1)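 CEM cells at 4×10^4 cells/mL infected with virus at ~100 CCID50 per mL of cell suspension, then mixed 1:1 with serial dilutions of compound. After four days, giant cell formation was scored microscopically.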

Influenza A virus = assay: Antiviral activity against influenza virus H3N2 in MDCK cells; format: functional, organism-based
[2] = Cytotoxicity against CEM cells; format: cell-based; details: human, CEM (CCRF-CEM) cells
How it was run: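 CEM cells were plated at 300,000–500,000 cells/mL with an equal volume of compound dilutions and incubated 3 days at 37 °C. Cell number was counted with a Coulter counter.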

[3] = system: Human immunodeficiency virus 2; assay: Antiviral activity against HIV2 ROD in CEM cells; format: functional, organism-based; details: Human immunodeficiency virus 2, ROD, CCRF-CEM; how it was run: as §1
[4] = Selectivity index, ratio of CC50 for CEM cells to EC50 for HIV1 infected CEM cells; format: functional, CCRF-CEM
[5] = target: T1, Human immunodeficiency virus type 1 reverse transcriptase (Human immunodeficiency virus 1, UniProt Q72547); assay: Inhibition of HIV1 reverse transcriptase using Poly rA.dT template
How it was run: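 Recombinant HIV-1(IIIB) RT was assayed in 50 mM Tris-HCl pH 7.8 with 5 mM DTT, 300 mM glutathione, 500 µM EDTA, 150 mM KCl, 5 mM MgCl2, BSA and 0.06% Triton X-100. Template/primer was poly(A).oligo(dT) at 0.1 mM with [3H]dTTP at 0.6 µM. Reactions ran 30 min at 37 °C, followed by TCA precipitation and radioactivity counting.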

[6] = target: T1, Human immunodeficiency virus type 1 reverse transcriptase; assay: Inhibition of HIV1 reverse transcriptase using Poly rC.dG template
[7] = system: Human immunodeficiency virus 1; assay: Antiviral activity against HIV1 3B with reverse transcriptase Leu100Ile mutation; format: functional, organism-based; details: Human immunodeficiency virus 1, 3B
How it was run: (§2)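 CEM cells at 4×10^4 cells/mL were infected with HIV-1(III_B) strains carrying NNRTI-type RT mutations, at ~100 CCID₅₀ per mL of cell suspension. Infected cells were mixed 1:1 with serial compound dilutions. Giant cell formation was scored microscopically after four days. EC₅₀ is the concentration inhibiting virus-induced cytopathicity by 50%.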

[8] = system: Human immunodeficiency virus 1; assay: Antiviral activity against HIV1 3B with reverse transcriptase Tyr181His mutation; format: functional, organism-based; details: Human immunodeficiency virus 1, 3B
[9] = system: Human immunodeficiency virus 1; assay: Antiviral activity against HIV1 3B with reverse transcriptase Lys103 Asn mutation; format: functional, organism-based; details: Human immunodeficiency virus 1, 3B; how it was run: as §2
[10] = system: Human immunodeficiency virus 1; assay: Antiviral activity against HIV1 3B with reverse transcriptase Tyr181Cys mutation; format: functional, organism-based; details: Human immunodeficiency virus 1, 3B; how it was run: as §2
[11] = system: Human immunodeficiency virus 1; assay: Antiviral activity against HIV1 3B with reverse transcriptase Tyr181Ile mutation; format: functional, organism-based; details: Human immunodeficiency virus 1, 3B; how it was run: as §2

| SMILES | EC50 [1] [µM] | Activity (Influenza A virus) | CC50 [2] [µM] | EC50 [3] [µM] | Ratio CC50/EC50 [4] | IC50 [5] [µM] | IC50 [6] [µM] | EC50 [7] [nM] | EC50 [8] [µM] | EC50 [9] [nM] | EC50 [10] [µM] | EC50 [11] [µM] | Ki [6] [µM] |
| --- | --- | --- | --- | --- | --- | --- | --- | --- | --- | --- | --- | --- | --- |
| O=C1CSC(C23CC4CC(CC(C4)C2)C3)N1c1ccc(I)cc1 (stereo unspecified) | > 228 | inactive | ≥ 228 | > 45 | <=1 | – | – | – | – | – | – | – | – |
| CN(C)CCN1C(=O)CSC1C12CC3CC(CC(C3)C1)C2 (stereo unspecified) | 65 | inactive | 125 | > 65 | 1.9 | > 648 | > 648 | – | – | – | – | – | – |
| Cc1cc(C)nc(N2C(=O)CSC2C)c1 (stereo unspecified) | > 450 | – | > 450 | > 450 | >450 | > 900 | ≥ 900 | – | – | – | – | – | – |
| Cc1cc(C)nc(N2C(=O)CS[C@@H]2C23CC4CC(CC(C4)C2)C3)c1 | 0.178 | inactive | 35 | > 12 | 198 | 20 | 19 | 2300 | > 12 | 1500 | 8.2 | > 12 | 12 |
| CN(C)CCCN1C(=O)CSC1C12CC3CC(CC(C3)C1)C2 (stereo unspecified) | 31 | inactive | 122 | > 62 | 4 | > 620 | ≥ 620 | – | – | – | – | – | – |
| Cc1ccnc2c1NC(=O)c1cccnc1N2C1CC1 [NEVIRAPINE] | – | – | > 50 | > 50 | – | – | – | – | – | – | – | – | – |
| O=C1CSC(C23CC4CC(CC(C4)C2)C3)N1CCN1CCCCC1 (stereo unspecified) | > 11 | inactive | 44 | > 11 | <4 | – | – | – | – | – | – | – | – |
| Cc1cc(C)nc(N2C(=O)CSC2C23CC4CC(CC(C4)C2)C3)c1 (stereo unspecified) | 0.35 | – | 42 | > 11.7 | 120 | 38 | 29 | – | – | – | – | – | – |
| O=C1CSC(C23CC4CC(CC(C4)C2)C3)N1c1cccnc1 (stereo unspecified) | ≥ 32 | inactive | 105 | > 63 | <=3 | ≥ 636 | ≥ 636 | – | – | – | – | – | – |
| Cc1ccnc(N2C(=O)CSC2C23CC4CC(CC(C4)C2)C3)c1 (stereo unspecified) | 5.6 | inactive | > 304 | > 304 | >54 | 88 | 40 | – | – | – | – | – | – |
| COc1ccc(N2C(=O)CSC2C23CC4CC(CC(C4)C2)C3)cc1 (stereo unspecified) | > 12 | inactive | 74 | > 12 | <6 | – | – | – | – | – | – | – | – |
| O=C1CSC(C23CC4CC(CC(C4)C2)C3)N1c1ccc(Cl)cc1 (stereo unspecified) | > 57 | inactive | ≥ 287 | > 57.5 | <=5 | – | – | – | – | – | – | – | – |
| O=C1CSC(C23CC4CC(CC(C4)C2)C3)N1c1ccc(Br)cc1 (stereo unspecified) | > 255 | inactive | ≥ 255 | > 255 | <1 | – | – | – | – | – | – | – | – |
| O=C1CSC(C23CC4CC(CC(C4)C2)C3)N1c1ccncc1 (stereo unspecified) | > 63 | inactive | 159 | > 63 | <2.5 | – | – | – | – | – | – | – | – |
| O=c1[nH]cnc2c1ncn2[C@H]1CC[C@@H](CO)O1 [DIDANOSINE] | 4.6 | – | > 250 | – | >54 | – | – | – | – | – | – | – | – |
| CCN(CC)CCCN1C(=O)CSC1C12CC3CC(CC(C3)C1)C2 (stereo unspecified) | 28 | inactive | 89 | > 57 | 3.1 | > 571 | > 571 | – | – | – | – | – | – |
| O=C1CSC(C23CC4CC(CC(C4)C2)C3)N1c1ccccn1 (stereo unspecified) | > 318 | inactive | > 318 | > 318 | <1 | – | – | – | – | – | – | – | – |
| CCN(CC)CCN1C(=O)CSC1C12CC3CC(CC(C3)C1)C2 (stereo unspecified) | 7.7 | inactive | 56 | > 59 | 7.2 | 481 | 475 | – | – | – | – | – | – |
| O=C1CSC(C23CC4CC(CC(C4)C2)C3)N1c1ccc(Cl)c(C(F)(F)F)c1 (stereo unspecified) | > 48 | inactive | > 240 | > 48 | <1 | – | – | – | – | – | – | – | – |
| Cc1cc(C)nc(N2C(=O)CS[C@H]2C23CC4CC(CC(C4)C2)C3)c1 | 12 | inactive | 44 | > 58 | 3.8 | > 584 | > 584 | – | – | – | – | – | – |
| O=C1CSC(C23CC4CC(CC(C4)C2)C3)N1CCN1CCOCC1 (stereo unspecified) | > 57 | inactive | 140 | > 57.1 | <3 | – | – | – | – | – | – | – | – |
| N#Cc1ccc(N2C(=O)CSC2C23CC4CC(CC(C4)C2)C3)cc1 (stereo unspecified) | > 295 | inactive | ≥ 295 | > 295 | <=1 | – | – | – | – | – | – | – | – |
| Cc1cccc(N2C(=O)CSC2C23CC4CC(CC(C4)C2)C3)n1 (stereo unspecified) | 21 | inactive | > 304 | > 304 | 14 | 43 | 40 | – | – | – | – | – | – |
| Cc1cccnc1N1C(=O)CSC1C12CC3CC(CC(C3)C1)C2 (stereo unspecified) | > 12 | inactive | 29 | > 12 | <2.5 | – | – | – | – | – | – | – | – |
| O=C1CSC(C23CC4CC(CC(C4)C2)C3)N1c1ccc(F)cc1 (stereo unspecified) | > 302 | inactive | ≥ 302 | > 302 | <=1 | – | – | – | – | – | – | – | – |
| Cc1ccc(N2C(=O)CSC2C23CC4CC(CC(C4)C2)C3)nc1 (stereo unspecified) | > 12 | inactive | 59 | > 12.4 | <4.8 | – | – | – | – | – | – | – | – |

— ChEMBL document CHEMBL1147853, “Synthesis and anti-HIV studies of 2-adamantyl-substituted thiazolidin-4-ones” (Eur J Med Chem, 2007)
